# Experimental data collected from several papers.
# Lines come from different studies, so protocols differ.
# EIF2AK4: eIF-2-alpha kinase GCN2 (EIF2AK4, Homo sapiens, UniProt Q9P2K8)
# EIF2AK4 S808G C-terminal kinase domain: eIF-2-alpha kinase GCN2, C-terminal kinase domain (EIF2AK4, Homo sapiens, UniProt Q9P2K8, S808G)
# EIF2AK4 S808G: eIF-2-alpha kinase GCN2 (EIF2AK4, Homo sapiens, UniProt Q9P2K8, S808G)
Structure (SMILES),target,test,system,conditions,endpoint,result
COc1cc(Cl)c(C(=O)N[C@@H](CN[C@H]2CC[C@@H](N)CC2)Cc2ccc(C#N)cc2)cc1-c1ccc(CN[C@H](C)c2ccc(C)cc2)o1,EIF2AK4,"enzyme activity, inhibitor",,1 µM,remaining activity,102%
COc1ccc2cc(OCC3(C(=O)O)CN(C(=O)c4ccc(F)cc4)C3)ccc2c1,EIF2AK4 S808G C-terminal kinase domain,"cell-free assay, competition with immobilised ligand",,1 µM,remaining binding,100%
Cc1ccc(C(=O)Nc2ccc(CN3CCN(C)CC3)c(C(F)(F)F)c2)cc1C#Cc1cnc2cccnn12,EIF2AK4 S808G,"enzyme activity, inhibitor",,23.5 nM,remaining activity,85%
CNc1cc(Oc2cc(C(=O)Nc3cc(N4CCN(C)CC4)cc(C(F)(F)F)c3)ccc2C)ncn1,EIF2AK4,"target engagement in cells, inhibitor, chemoproteomics",Huh-7,1 µM,inhibition,37%
CC(=O)Nc1c(C(C)=O)c(=O)n(C)c2nc(-c3ccc(Cl)cc3Cl)c(-c3ccc(Cl)cc3)cc12,EIF2AK4 S808G,"binding, competition with immobilised ligand",,1 µM,remaining binding,48%
Cc1cc(NC(=O)c2cccc3cc(-c4cccc5[nH]nc(N)c45)ccc23)ccc1F,EIF2AK4,"enzyme activity, inhibitor",,0.1 µM,activity vs control,92%
Cc1ccc(NC(=O)c2ccc(C)c(C(F)(F)F)c2)cc1C#Cc1nn(C2CCC(O)CC2)c2ncnc(N)c12 (stereo not shown),EIF2AK4,cell-free assay,,10 µM,remaining signal,50%
Cc1cnc(NC2CCOCC2)nc1-n1cnc(C(=O)NC(CN)c2cc(F)cc(Cl)c2)c1 (stereo not shown),EIF2AK4,"enzyme activity, inhibitor, radiometric",,1 µM,remaining activity,82%
Nc1ncnc2occ(-c3ccc(NC(=O)Nc4cc(C(F)(F)F)ccc4F)cc3)c12,EIF2AK4 S808G C-terminal kinase domain,"cell-free assay, inhibitor",,20 µM,remaining signal,3.6%
CN1CC(Oc2cnc(C#N)cc2-c2ccn3nc(NC(=O)C4CC4)cc3c2)C1,EIF2AK4,"enzyme activity, inhibitor",,1 µM,inhibition,15%
